Screens: PubChem, Johns Hopkins Ion Channel Center
The list is not random: actives were taken first. Their share in the collection is about 3.8%.
KCNK3 block: human KCNK3 channel inhibitors, primary screen, CHO cells, FluxOR thallium flux, B-score; Potassium channel subfamily K member 3 (Homo sapiens), O14649; FluxOR fluorescence; active compounds read low; B-score at 10 µM; 0.84% of 340,000 active;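 active = B-score under library mean minus 4 SD, starting fluorescence ratio at most library mean plus 5 SD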;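 note: more negative B-score means stronger inhibition of thallium flux through KCNK3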
KCNQ1 pot: potentiators or activators of KCNQ1 channel, primary screen, cell-based, thallium flux, high-throughput. Potassium voltage-gated channel subfamily KQT member 1 (Homo sapiens), P51787. CHO-K1 KCNQ1, thallium flux FluxOR fluorescence; active compounds read high. B-score at 10 µM. 0.35% of 310,000 active. AID 2648, 2010;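 active = fluorescence ratio B-score, a plate-corrected score, at least three library SD, with initial intensity B-score within 5 SD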
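System: Stable KCNQ1 CHO-K1 line | Incubation: 90 min dye loading and 20 min compound exposure, both at room temperature | Measure: Ratio B score | Medium: Assay buffer for compound exposure, DMSO matched across wells | Compound dosing: Single-concentration screen | Probe or stimulus: K+/Tl+ depolarizing stimulus | Measured by: Kinetic FluxOR fluorescence, 10 s baseline plus 110 s post-stimulus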
hERG rescue: hERG rescue from dofetilide block, primary screen, cell-based, CHO-hERG, FluxOR thallium flux, dofetilide IC70 | 0.51% of 310,000 active | activation (rescue from dofetilide block), less the hit threshold, % at 10 µM | AID 1511, 2009 | dofetilide IC70 present;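 active = activation above the mean of controls blocked by dofetilide plus 5 SD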;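 note: thallium influx through hERG after potassium depolarization seen as dye fluorescence rise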
KCNQ1 block: inhibitors of human KCNQ1 channel, primary screen, cell-based, thallium flux, high-throughput. Potassium voltage-gated channel subfamily KQT member 1 (Homo sapiens), P51787. CHO-K1 KCNQ1, FluxOR thallium flux fluorescence; active compounds read high. B-score at 10 µM. 1.3% of 310,000 active;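 active = compounds whose thallium flux B-score, printed positive for inhibition, exceeds three library SD while starting fluorescence stays within three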;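 note: channel opened by potassium depolarization with thallium stimulus after 20 min compound exposure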
KCNK9 inh: KCNK9 potassium channel inhibitors, primary screen, HEK293 cells, thallium flux. Potassium channel subfamily K member 9 (Homo sapiens), Q9NPC2. FluxOR thallium flux fluorescence; active compounds read low. B-score at 10 µM. 1.2% of 310,000 active. AID 488922, 2010;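 active = ratio B-score over 3 SD below the library mean, with starting fluorescence within 5 SD of its mean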;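 note: negative B-score means less thallium flux so channel inhibition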
Target sequence (Q9NPC2 whole entry, looked up): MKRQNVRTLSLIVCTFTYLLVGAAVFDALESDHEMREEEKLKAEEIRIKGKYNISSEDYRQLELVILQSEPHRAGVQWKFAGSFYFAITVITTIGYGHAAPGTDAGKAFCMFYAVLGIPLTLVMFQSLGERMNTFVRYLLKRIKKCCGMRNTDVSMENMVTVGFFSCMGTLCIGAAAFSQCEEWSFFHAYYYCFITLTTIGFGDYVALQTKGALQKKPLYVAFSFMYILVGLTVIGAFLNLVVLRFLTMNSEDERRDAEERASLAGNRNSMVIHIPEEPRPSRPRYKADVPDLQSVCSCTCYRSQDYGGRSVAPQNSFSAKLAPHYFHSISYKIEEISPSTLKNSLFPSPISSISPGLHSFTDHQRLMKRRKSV
Kir21 inh: inhibitors of mouse Kir2.1 inward-rectifier potassium channel; B-score at 10 µM; 0.85% of 310,000 active; AID 1672, 2009; Inward rectifier potassium channel 2 (Mus musculus), P35561; HEK293-Kir2.1, FluxOR thallium flux fluorescence; active compounds read low;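 active = fluorescence ratio B-score at or below minus 3 SD of library scores, with starting-brightness B-score within 2 SD, cut at about -4.2 in these data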;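 note: channel flux triggered by added potassium and thallium sulfate stimulus; B-score of peak minus minimum fluorescence over baseline after thallium stimulus; more negative B-score means stronger Kir2.1 block with less thallium influx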
The depositor's hits bear a star; i = inactive; . = no result given.

SMILES	KCNK3 block	KCNQ1 pot	hERG rescue	KCNQ1 block	KCNK9 inh	Kir21 inh
NC(=O)[C@H](Cc1cc2ccccc2s1)NC(=O)[C@@H]1CC2(CC(c3cccc(NC(=O)[C@@H]4CCC(=O)N4)c3)=NO2)CN1C(=O)c1ccccc1 (stereo partly drawn)	i	i	-6	i	i	-0.97
Cc1ccc(O)c(C(=O)CC(=O)c2ccc(Cl)cc2)c1	i	i	5.7*	i	i	0.13
c1ccc(N2CCN(c3nc(-c4cccs4)nc4ccccc34)CC2)cc1	i	i	-17	i	-14*	-0.23
CC(=O)c1ccc(-n2nncc2-c2ccc([N+](=O)[O-])cc2)cc1	i	i	5.5*	i	i	-0.54
CC(C)CN1C(=O)/C(=C/c2cccs2)NC1=S	i	55*	49*	i	i	0.02
CCc1nc(C)cn1S(=O)(=O)c1cc(Br)c(C)cc1OC	i	i	-13	i	i	-12*
COc1cccc(/C=C/C(=O)OCC(=O)Nc2ccc3[nH]c(=O)[nH]c3c2)c1OC	i	i	-13	i	i	1.9
Cc1ccc(OCCCCCCN2CCNCC2)c(Br)c1	i	i	-5	i	i	-5.6*
O=C(COC(=O)CCNS(=O)(=O)c1ccc2c(c1)OCCO2)NC1CCCc2ccccc21 (stereo not drawn)	i	i	5.3*	i	i	-0.04
O=C(Nc1cccc(S(=O)(=O)NCc2ccco2)c1)c1cc(-c2ccc(F)cc2)nc2ccccc12	i	i	-10	7*	i	-1.4
CC(=O)OCC(=O)Nc1ccc(Br)c(C)c1	i	i	-9	i	i	2.3
CCN(CC)CCCNC(=O)C1c2ccccc2Oc2ccccc21	i	i	-9	i	i	-2.2
Cn1c(SCC(=O)N2CCCc3ccccc32)nc2cccnc21	i	i	-13	i	i	-0.98
O=C(Nc1nccs1)c1c(O)c2c([nH]c1=O)CCCC2	i	i	-4	i	i	2
CCCCNc1nc(CC(C)=O)ns1	i	i	-14	i	i	0.02
Cc1c(C(=O)N2CCCC2)oc2c1-c1nn(CC(=O)NCCCN3CCCCC3)cc1CC2	i	i	-8	i	i	-0.15
O=C(Cn1c(CO)nc2ccccc21)Nc1ccccc1Cl	i	i	-5	i	i	-9.4*
COc1ccc(C(C)=O)cc1COc1ncnc2ccccc12	i	i	-10	i	i	-1
Cc1ccc(NC(=O)CSc2ncc3ccccn23)cc1C	i	i	5.9*	i	i	-2
COc1cccc(-c2nn(-c3ccccc3)cc2CN(C)Cc2ccno2)c1	i	i	-8	i	i	-0.53
Cc1ccc(SCC(=O)N(C)C2CCS(=O)(=O)C2)c(C)c1 (stereo not drawn)	i	.	.	.	.	.
O=C(Nc1ccc([N+](=O)[O-])cc1)Nc1cnccn1	i	i	-16	12*	i	0.93
Cc1ccc(S(=O)(=O)N/N=C/c2ccccc2F)cc1[N+](=O)[O-]	i	i	1	i	i	-0.03
CCOc1ccc(CC(=O)OCc2cc(=O)n3cc(Br)ccc3n2)cc1	i	i	-4	i	i	2.3
COc1ccccc1N1CN(S(=O)(=O)c2ccc(C)cc2)c2nc3ccccc3nc21	-9.9*	.	.	.	.	.
SMILES	KCNK3 block	KCNQ1 pot	hERG rescue	KCNQ1 block	KCNK9 inh	Kir21 inh
COC(=O)c1ccc(C(C(=O)NC2CCCCC2)N(C(=O)Cc2cccs2)C2CC2)cc1 (stereo not drawn)	i	i	-6	6*	i	0.23
CC(C)(C)C(O)(CC#CCN1CCCC1)c1ccccc1 (stereo not drawn)	i	i	-14	i	i	-0.87
COC(=O)c1ccncc1C(=O)Nc1ccc(F)cc1	i	i	-8	i	i	-0.16
CN1CCN(CC#CCn2c3ccccc3c3ccccc32)CC1	i	i	-13	i	i	-7.1*
O=c1c2ccccc2nc(/C=C/c2ccccc2)n1CCCO	i	i	-7	i	i	2.7
O=C(c1cccc(Cl)c1)C1CCCN(C(=O)c2ccc3c(c2)OCO3)C1 (stereo not drawn)	i	i	-9	i	i	-4.8*
CCS(=O)(=O)n1nc(-c2ccc(Cl)cc2)nc1SCc1ccccc1	.	i	-15	10*	i	-0.76
Cc1ccc(-c2nc(Nc3ccc(O)cc3)c3ccccc3n2)cc1	i	i	-7	i	i	2.1
O=C(OCn1nnc2ccccc2c1=O)c1ccc(O)cc1	i	i	-15	i	i	1.4
COc1cc(C2NC(=O)NC(C)=C2C(=O)OCc2ccccc2)ccc1O (stereo not drawn)	i	i	-11	i	i	0.34
COc1ccc2c(c1)[nH]c1c(N3CCN(Cc4ccc5c(c4)OCO5)CC3)ncnc12	i	i	-36	9*	i	-1.2
O=C(O)CCc1cc(I)c(Oc2ccc(O)c(I)c2)c(I)c1	.	49*	29*	i	i	-0.74
Cc1ccc(NC(=O)c2ccco2)c(NC(=O)c2cccs2)c1	i	i	-1	i	i	1.7
COc1ccccc1-c1cn[nH]c1-c1ccc(OCc2ccc(F)cc2)cc1O	i	i	-12	6*	i	-0.8
Cc1cc(N2CCOCC2)nc(NCc2ccccc2)n1	i	i	-10	i	i	0
CC(C)CC(=O)NC(NC(=S)Nc1sc2c(c1C#N)CCCC2)C(Cl)(Cl)Cl (stereo not drawn)	i	i	-19	i	-7.4*	2.6
CCn1c(SC(C)C(=O)O)nc2sc3c(c2c1=O)CCC3 (stereo not drawn)	i	14*	15*	i	i	1.2
COCCNC(=O)Cn1c(=O)n(CCCCCC(=O)Nc2ccccc2)c(=O)c2sccc21	i	i	-3	i	i	0.09
COC(=O)[C@H](C)NC(=O)Nc1cc(Cl)ccc1C	i	13*	1	i	i	0.73
Cc1onc(-c2ccccc2Cl)c1C(O)c1ccc(F)cc1 (stereo not drawn)	i	i	-10	i	i	-3.4
